Laboratory results: ChEMBL document CHEMBL1148175, “Immunostimulant agents from Andrographis paniculata” (1993)

Key:
Assay type in all cases: functional
Mus musculus [1] = assay: Immunostimulant activity in sheep RBC-immunized BALB/c albino mouse assessed as hemagglutininating antibody titer at 4 mg/kg, ip administered on day 7 and 3 prior to immunization measured after 5 days by microtiter hemagglutinination technique; conditions: route intraperitoneal
Method in brief: (§1)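 Compound dissolved in 0.05 M phosphate buffer pH 7.2 with 0.1 M NaCl, given orally daily for 7 days or ip on days -7 and -3, then ip immunization with 1×10^8 SRBC. Serum from retro-orbital bleed on day 5; twofold dilutions mixed with 1% SRBC, 1.5-2 h at room temperature. Titer = reciprocal of highest dilution giving 50% agglutination. Two experiments, four mice each.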

Mus musculus [2] = assay: Nonspecific immunostimulant activity in sheep RBC-immunized BALB/c albino mouse assessed as phagocytosis of [14C] leucine labeled Escherichia coli at 4 mg/kg, ip administered on day 7 and 3 prior to immunization; conditions: route intraperitoneal
Method in brief: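 Peritoneal macrophages from mice dosed ip on days -7 and -3 incubated in vitro with E. coli labelled with 14C-leucine (sp. act. 190 mCi/mmol). Uptake expressed as percentage incorporation of 14C-leucine. Three experiments, four animals each.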

Mus musculus [3] = assay: Nonspecific immunostimulant activity in sheep RBC-immunized BALB/c albino mouse assessed as [3H]thymidine uptake by splenic lymphocytes at 4 mg/kg, ip administered on day 7 and 3 prior to immunization by liquid scintillation counting; conditions: route intraperitoneal
Method in brief: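 Spleen cells from ip-treated mice (days -7, -3) at 1.5×10^6 cells/ml in complete RPMI-1640 with fetal calf serum, cultured in triplicate 3 days at 37° under 5% CO2, then pulsed 18 h with 1 μCi 3H-thymidine. Incorporation counted by scintillation, reported as cpm ± SD.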

Mus musculus [4] = assay: Immunostimulant activity in sheep RBC-immunized BALB/c albino mouse assessed as delayed-type hypersensitivity response-related right foot pad thickness at 4 mg/kg, ip administered on day 7 and 3 prior to immunization measured after 5 days relative to non-immunized foot pad thickness; conditions: route intraperitoneal
Method in brief: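 Mice (BALB/c, either sex, 20-22 g; four per group) immunized ip with 1×10^8 SRBC on day 0; on day 5 challenged with 1×10^8 SRBC (50 μl) in right foot pad. Foot pad thickness read 24 h later; reaction in mm = right (SRBC) minus PBS-injected pad. Compound in PBS pH 7.2 given ip on days -7 and -3. Student's t-test.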

Mus musculus [5] = assay: Immunostimulant activity in sheep RBC-immunized BALB/c albino mouse assessed as hemagglutininating antibody titer at 1 mg/kg, po administered daily for 7 days by microtiter hemagglutinination technique; method in brief: as §1
Mus musculus [6] = assay: Immunostimulant activity in sheep RBC-immunized BALB/c albino mouse assessed as hemolytic plaque-forming cells per 10^5 spleen cells at 4 mg/kg, ip administered on day 7 and 3 prior to immunization measured after 5 days; conditions: route intraperitoneal
Method in brief: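 Following ip dosing on days -7 and -3 and ip SRBC (1×10^8) on day 0, splenic hemolytic plaques counted on day 5 by Jerne-Nordin technique, duplicate per mouse. Group means expressed as PFC/10^5 spleen cells. Three experiments with four animals each; Student's t-test.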

Mus musculus [7] = assay: Immunostimulant activity in sheep RBC-immunized BALB/c albino mouse assessed as macrophage migration index at 1 mg/kg, po administered daily for 7 days measured after 18 to 24 hrs
Method in brief: (§2)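 Peritoneal exudate cells from dosed mice (oral daily 7 days, or ip on days -7 and -3) packed in microhematocrit capillaries and allowed to migrate 18-24 h in a migration chamber. MMI = ratio of migration areas, control vs. treated animals. Two experiments, four mice each.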

Mus musculus [8] = assay: Nonspecific immunostimulant activity in sheep RBC-immunized BALB/c albino mouse assessed as macrophage migration index at 4 mg/kg, ip administered on day 7 and 3 prior to immunization measured after 18 to 24 hrs; conditions: route intraperitoneal; method in brief: as §2

**Q.** How did the Activity (Mus musculus [1]) turn out when C=C1CC[C@@H]2[C@](C)(CO)[C@H](O)CC[C@@]2(C)[C@@H]1C/C=C1/C(=O)OC[C@H]1O [ANDROGRAPHOLIDE] was run?
**A.** 1536

**Q.** And the Activity (Mus musculus [2])?
**A.** 55.56%

**Q.** And the Activity (Mus musculus [3])?
**A.** 6486 cpm

**Q.** What about the Activity (Mus musculus [4]) of the same compound?
**A.** 2.5 mm

**Q.** And the Activity (Mus musculus [5])?
**A.** 1280

**Q.** And the Activity (Mus musculus [6])?
**A.** 128

**Q.** What about the Activity (Mus musculus [7]) of the same compound?
**A.** 1.6

**Q.** What about the Activity (Mus musculus [8]) of the same compound?
**A.** 2.84

**Q.** For C=C1CC[C@@H]2[C@](C)(CO[C@@H]3O[C@H](CO)[C@@H](O)[C@H](O)[C@H]3O)CCC[C@@]2(C)[C@@H]1CCC1=CCOC1=O [NEOANDROGRAPHOLIDE], which Activity (Mus musculus [1]) is on record?
**A.** 1638.4

**Q.** And the Activity (Mus musculus [5])?
**A.** 1365.33

**Q.** What about the Activity (Mus musculus [7]) of the same compound?
**A.** 1.9

**Q.** What about the Activity (Mus musculus [8]) of the same compound?
**A.** 2.51
